Test results reported in ChEMBL document CHEMBL4321819, “Simple Structural Modifications Converting a Bona fide MDM2 PROTAC Degrader into a Molecular Glue Molecule: A Cautionary Tale in the Design of PROTAC Degraders” (J Med Chem, 2019).
Calls of active or inactive are those of the source. The rule behind the calls is not given here.

Tests used:
[1] = test system: RS4-11; experiment: Antiproliferative activity against human RS4:11 cells expressing wild type p53 assessed as cell growth inhibition after 4 days by WST-8 assay; type: functional, cell-based; details: RS4-11, 96 h
In short: (§1)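 Leukemia cells seeded at 10000–20000 cells/well, breast cancer lines at 5000–10000 cells/well. Serially diluted compound added, then 4 days at 37 °C, 5% CO2. Growth read with WST-8 reagent after at least 1 h, absorbance at 450 nm. RS4;11, MOLM-13 and breast lines were grown in RPMI 1640; MV-4-11 and HL-60 in IMDM; all with 10% FBS. Mean ± SE, at least three independent experiments.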

[2] = test system: HL-60; experiment: Antiproliferative activity against human HL60 cells with lack of p53 assessed as cell growth inhibition after 4 days by WST-8 assay; type: functional, cell-based; details: HL-60, 96 h; in short: as §1
[3] = test system: MDA-MB-231; experiment: Antiproliferative activity against human MDA-MB-231 cells harboring mutant p53 assessed as cell growth inhibition after 4 days by WST-8 assay; type: functional, cell-based; details: MDA-MB-231, 96 h; in short: as §1
[4] = target: T1, E3 ubiquitin-protein ligase Mdm2 (Homo sapiens, UniProt Q00987); experiment: Induction of MDM2 degradation in human RS4:11 cells assessed as upregulation of p53 at 1 to 30 nM after 1 hr by Western blot analysis; type: cell-based
In short: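 Western blots of MDM2 and p53 protein were run on RS4;11 cells (wild-type p53) in RPMI 1640 with 10% FBS. 2×10^6 cells/well were treated at the indicated concentrations for 1 h or 2 h. Lysis was in ice-cold buffer with protease inhibitor, followed by probing with specific antibodies.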

[5] = target: T1, E3 ubiquitin-protein ligase Mdm2; experiment: Induction of MDM2 degradation in human RS4:11/IRMI-2 cells harboring p53 hotspot mutation Y236H/R249G assessed as downregulation of MDM2 at 1 to 30 nM after 2 hrs by Western blot analysis; type: cell-based
In short: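 RS4;11/IRMI-2 cells are an MDM2 inhibitor-resistant line derived from RS4;11, with p53 mutations confirmed by sequencing. 2×10^6 cells/well were treated 2 h at the indicated concentrations. MDM2 protein was probed by Western blot after lysis in ice-cold buffer with protease inhibitor.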

[6] = target: Cellular tumor antigen p53 (Homo sapiens) (UniProt P04637); experiment: Activation of p53 in human RS4:11 cells assessed as increase in MDM2 mRNA expression at 3 nM after 1 to 2 hrs by qRT-PCR analysis; type: cell-based
In short: (§2)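 RS4;11 cells (RPMI 1640, 10% FBS, 37 °C, 5% CO2) treated with 3 nM or 10 nM compound; total RNA extracted and mRNA of p53 targets MDM2, CDKN1A, PUMA and BAX quantified by qRT-PCR. Mean ± standard error from at least three independent experiments.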

[7] = target: Cellular tumor antigen p53 (Homo sapiens) (UniProt P04637); experiment: Activation of p53 in human RS4:11 cells assessed as increase in CDKN1A mRNA expression at 3 nM after 1 to 2 hrs by qRT-PCR analysis; type: cell-based; in short: as §2
[8] = test system: MDA-MB-468; experiment: Antiproliferative activity against human MDA-MB-468 cells assessed as cell growth inhibition after 4 days in presence of control siRNA for 2 days followed by compound treatment by WST-8 assay; type: functional, cell-based
In short: (§3)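 MDA-MB-231 or MDA-MB-468 cells transfected for 2 days using Lipofectamine RNAiMAX with MDM2 siRNA, one of two CRBN siRNAs, or non-targeting control siRNA. Compound then added and growth read by WST-8 at 450 nm.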

[9] = test system: MDA-MB-231; experiment: Antiproliferative activity against human MDA-MB-231 cells harboring mutant p53 assessed as cell growth inhibition without interaction with cereblon after 4 days by WST-8 assay; type: functional, cell-based; details: MDA-MB-231, 96 h
[10] = test system: MDA-MB-468; experiment: Antiproliferative activity against human MDA-MB-468 cells harboring mutant p53 assessed as cell growth inhibition without interaction with cereblon after 4 days by WST-8 assay; type: functional, cell-based; details: MDA-MB-468, 96 h
[11] = test system: MDA-MB-468; experiment: Antiproliferative activity against human MDA-MB-468 cells transfected with CRBN siRNA LQ-021086-11-0002 assessed as cell growth inhibition after 4 days by WST-8 assay; type: functional, cell-based; details: MDA-MB-468, 96 h; in short: as §3
[12] = test system: MDA-MB-231; experiment: Antiproliferative activity against human MDA-MB-231 cells assessed as cell growth inhibition after 4 days in presence of control siRNA for 3 days followed by compound treatment by WST-8 assay; type: functional, cell-based
[13] = target: Protein cereblon/Eukaryotic peptide chain release factor GTP-binding subunit ERF3A/DNA damage-binding protein 1/Cullin-4A (Homo sapiens) (UniProt Q96SW2+Q16531+Q13619+P15170); experiment: Protac activity at GSPT1/CUL4/DDB1/CRBN in human RS4:11/IRMI-2 cells harboring p53 hotspot mutation Y236H/R249G assessed as effect on GSPT1 mRNA level after 3 hrs by qRT-PCR analysis; type: cell-based
[14] = target: T2, Eukaryotic peptide chain release factor GTP-binding subunit ERF3A (Homo sapiens, UniProt P15170); experiment: Induction of GSPT1 degradation in human MDA-MB-231 cells transfected with CRBN siRNA LQ-021086-10-0002 assessed as decrease in GSPT1 protein level at 0.1 uM after 2 to 24 hrs by Western blot analysis; type: cell-based
In short: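 MDA-MB-231 cells transfected with CRBN or non-targeting siRNA, then exposed to 0.1 μM compound for 2 h or 24 h. Lysed in ice-cold lysis buffer with protease inhibitor; GSPT1 and cereblon probed by Western blot.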

[15] = target: T2, Eukaryotic peptide chain release factor GTP-binding subunit ERF3A; experiment: Induction of GSPT1 degradation in human MDA-MB-468 cells transfected with CRBN siRNA LQ-021086-10-0002 assessed as decrease in GSPT1 protein level at 0.1 uM after 2 to 24 hrs by Western blot analysis; type: cell-based
In short: (§4)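 MDA-MB-231 or MDA-MB-468 cells transfected 2 days with CRBN siRNA (Lipofectamine RNAiMAX; non-targeting siRNA as control), then exposed to 0.1 μM for 2 h or 24 h. Cell culture was RPMI 1640 with 10% FBS at 37 °C, 5% CO2. GSPT1 and cereblon protein were probed by Western blot.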

[16] = target: T2, Eukaryotic peptide chain release factor GTP-binding subunit ERF3A; experiment: Induction of GSPT1 degradation in human MDA-MB-468 cells transfected with CRBN siRNA LQ-021086-11-0002 assessed as decrease in GSPT1 protein level at 0.1 uM after 2 to 24 hrs by Western blot analysis; type: cell-based; in short: as §4
[17] = Antiproliferative activity against human RS4:11/IRMI-2 cells harboring p53 hotspot mutation Y236H/R249G assessed as MDM2-independent cell growth inhibition after 4 days by WST-8 assay; type: functional, cell-based; details: RS4-11, 96 h; in short: as §1
[18] = target: T2, Eukaryotic peptide chain release factor GTP-binding subunit ERF3A; experiment: Induction of GSPT1 degradation in human RS4:11 cells at 0.1 uM pretreated with Nedd8 inhibitor MLN4924 followed by compound treatment after 2 hrs by Western blot analysis
[19] = target: T2, Eukaryotic peptide chain release factor GTP-binding subunit ERF3A; experiment: Induction of GSPT1 degradation in human RS4:11 cells at 0.1 uM pretreated with proteasome inhibitor PR-171 followed by compound treatment after 2 hrs by Western blot analysis

T2 sequence (P15170 whole entry): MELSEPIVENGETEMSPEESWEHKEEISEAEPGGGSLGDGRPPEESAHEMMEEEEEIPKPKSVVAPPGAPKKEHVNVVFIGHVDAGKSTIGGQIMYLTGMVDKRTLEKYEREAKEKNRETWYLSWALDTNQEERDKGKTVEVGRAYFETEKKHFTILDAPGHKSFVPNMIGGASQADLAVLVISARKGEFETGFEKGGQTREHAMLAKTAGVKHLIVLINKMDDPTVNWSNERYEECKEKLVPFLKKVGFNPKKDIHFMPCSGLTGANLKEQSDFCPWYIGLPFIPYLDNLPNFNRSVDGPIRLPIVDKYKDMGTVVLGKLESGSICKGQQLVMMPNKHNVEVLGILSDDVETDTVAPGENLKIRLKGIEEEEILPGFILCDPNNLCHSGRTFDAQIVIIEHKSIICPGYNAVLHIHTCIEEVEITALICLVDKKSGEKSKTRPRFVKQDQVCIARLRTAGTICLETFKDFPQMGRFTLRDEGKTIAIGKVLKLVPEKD
T1 sequence (Q00987 whole entry, looked up): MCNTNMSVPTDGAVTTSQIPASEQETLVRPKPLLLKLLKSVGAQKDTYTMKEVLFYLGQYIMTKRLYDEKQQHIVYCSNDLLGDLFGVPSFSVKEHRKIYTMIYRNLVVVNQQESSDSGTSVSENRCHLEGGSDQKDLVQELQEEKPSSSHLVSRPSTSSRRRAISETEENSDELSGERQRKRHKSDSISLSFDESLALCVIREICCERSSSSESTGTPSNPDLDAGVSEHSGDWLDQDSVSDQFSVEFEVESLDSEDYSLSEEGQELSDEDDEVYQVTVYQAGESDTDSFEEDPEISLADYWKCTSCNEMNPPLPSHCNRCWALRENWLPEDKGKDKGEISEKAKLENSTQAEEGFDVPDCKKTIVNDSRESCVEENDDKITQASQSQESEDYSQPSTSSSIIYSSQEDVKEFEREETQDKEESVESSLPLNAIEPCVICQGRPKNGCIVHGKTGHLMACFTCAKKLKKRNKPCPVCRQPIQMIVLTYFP
Cellular tumor antigen p53 (Homo sapiens), sequence (P04637 whole entry, looked up): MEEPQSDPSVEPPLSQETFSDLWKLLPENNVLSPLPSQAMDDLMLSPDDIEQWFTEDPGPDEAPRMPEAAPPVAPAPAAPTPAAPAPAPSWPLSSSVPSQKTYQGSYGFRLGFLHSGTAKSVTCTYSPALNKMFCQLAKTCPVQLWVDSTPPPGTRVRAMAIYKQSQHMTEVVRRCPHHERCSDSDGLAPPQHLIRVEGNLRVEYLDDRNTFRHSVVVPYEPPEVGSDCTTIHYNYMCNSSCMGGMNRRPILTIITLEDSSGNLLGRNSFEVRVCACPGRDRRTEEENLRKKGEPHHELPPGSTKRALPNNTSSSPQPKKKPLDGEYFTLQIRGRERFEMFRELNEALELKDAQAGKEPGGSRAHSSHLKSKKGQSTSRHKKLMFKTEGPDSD
Protein cereblon/Eukaryotic peptide chain release factor GTP-binding subunit ERF3A/DNA damage-binding protein 1/Cullin-4A (Homo sapiens), sequence (P15170 whole entry, looked up): as the sequence (P15170 whole entry) above
Protein cereblon/Eukaryotic peptide chain release factor GTP-binding subunit ERF3A/DNA damage-binding protein 1/Cullin-4A (Homo sapiens), sequence (Q13619 whole entry, looked up): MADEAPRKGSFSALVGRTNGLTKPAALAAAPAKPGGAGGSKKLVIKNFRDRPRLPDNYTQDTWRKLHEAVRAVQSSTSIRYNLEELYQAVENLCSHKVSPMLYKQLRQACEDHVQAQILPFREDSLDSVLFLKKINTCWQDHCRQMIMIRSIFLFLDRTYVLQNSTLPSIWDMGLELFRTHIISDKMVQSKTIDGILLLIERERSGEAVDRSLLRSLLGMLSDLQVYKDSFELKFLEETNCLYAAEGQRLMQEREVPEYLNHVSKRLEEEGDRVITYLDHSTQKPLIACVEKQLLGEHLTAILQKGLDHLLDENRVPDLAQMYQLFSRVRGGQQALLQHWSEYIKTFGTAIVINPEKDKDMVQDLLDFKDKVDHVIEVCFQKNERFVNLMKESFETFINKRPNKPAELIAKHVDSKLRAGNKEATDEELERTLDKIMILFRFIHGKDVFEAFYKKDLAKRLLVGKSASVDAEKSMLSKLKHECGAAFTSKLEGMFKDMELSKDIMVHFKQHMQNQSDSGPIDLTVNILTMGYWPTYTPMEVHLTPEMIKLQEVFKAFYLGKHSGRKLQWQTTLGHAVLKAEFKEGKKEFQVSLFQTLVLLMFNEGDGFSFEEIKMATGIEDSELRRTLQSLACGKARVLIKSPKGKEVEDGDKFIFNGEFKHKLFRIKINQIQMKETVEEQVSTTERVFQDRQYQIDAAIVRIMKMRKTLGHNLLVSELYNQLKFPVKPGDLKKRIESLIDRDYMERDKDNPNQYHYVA
Protein cereblon/Eukaryotic peptide chain release factor GTP-binding subunit ERF3A/DNA damage-binding protein 1/Cullin-4A (Homo sapiens), sequence (Q16531 whole entry, looked up): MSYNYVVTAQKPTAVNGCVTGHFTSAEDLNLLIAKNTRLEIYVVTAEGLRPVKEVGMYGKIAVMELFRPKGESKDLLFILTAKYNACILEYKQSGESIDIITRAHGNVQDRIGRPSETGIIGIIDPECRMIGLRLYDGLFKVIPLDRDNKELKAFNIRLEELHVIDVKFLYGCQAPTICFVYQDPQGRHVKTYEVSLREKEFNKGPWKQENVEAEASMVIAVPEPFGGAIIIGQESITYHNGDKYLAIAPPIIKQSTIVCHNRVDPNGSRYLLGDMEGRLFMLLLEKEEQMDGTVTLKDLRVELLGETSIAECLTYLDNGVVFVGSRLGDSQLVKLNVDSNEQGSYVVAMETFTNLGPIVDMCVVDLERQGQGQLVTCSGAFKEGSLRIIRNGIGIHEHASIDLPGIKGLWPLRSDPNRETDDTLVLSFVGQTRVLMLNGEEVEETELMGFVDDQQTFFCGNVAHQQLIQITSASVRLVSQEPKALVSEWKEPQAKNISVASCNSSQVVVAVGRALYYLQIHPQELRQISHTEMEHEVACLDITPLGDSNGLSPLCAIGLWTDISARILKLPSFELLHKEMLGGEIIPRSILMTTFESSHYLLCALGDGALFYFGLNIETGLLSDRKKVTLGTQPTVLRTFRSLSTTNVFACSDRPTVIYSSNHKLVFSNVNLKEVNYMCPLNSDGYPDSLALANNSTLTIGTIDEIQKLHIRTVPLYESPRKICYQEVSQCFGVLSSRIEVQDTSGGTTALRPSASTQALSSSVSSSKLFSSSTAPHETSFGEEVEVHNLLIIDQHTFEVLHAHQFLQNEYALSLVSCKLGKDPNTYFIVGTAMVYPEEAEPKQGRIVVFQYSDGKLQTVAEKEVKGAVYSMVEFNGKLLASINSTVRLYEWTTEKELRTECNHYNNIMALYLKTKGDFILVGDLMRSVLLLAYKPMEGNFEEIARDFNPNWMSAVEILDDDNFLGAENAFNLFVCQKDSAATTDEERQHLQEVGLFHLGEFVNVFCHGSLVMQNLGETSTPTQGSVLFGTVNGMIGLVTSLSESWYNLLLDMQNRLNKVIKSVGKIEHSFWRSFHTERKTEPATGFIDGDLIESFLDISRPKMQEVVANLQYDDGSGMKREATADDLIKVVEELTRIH
Protein cereblon/Eukaryotic peptide chain release factor GTP-binding subunit ERF3A/DNA damage-binding protein 1/Cullin-4A (Homo sapiens), sequence (Q96SW2 whole entry, looked up): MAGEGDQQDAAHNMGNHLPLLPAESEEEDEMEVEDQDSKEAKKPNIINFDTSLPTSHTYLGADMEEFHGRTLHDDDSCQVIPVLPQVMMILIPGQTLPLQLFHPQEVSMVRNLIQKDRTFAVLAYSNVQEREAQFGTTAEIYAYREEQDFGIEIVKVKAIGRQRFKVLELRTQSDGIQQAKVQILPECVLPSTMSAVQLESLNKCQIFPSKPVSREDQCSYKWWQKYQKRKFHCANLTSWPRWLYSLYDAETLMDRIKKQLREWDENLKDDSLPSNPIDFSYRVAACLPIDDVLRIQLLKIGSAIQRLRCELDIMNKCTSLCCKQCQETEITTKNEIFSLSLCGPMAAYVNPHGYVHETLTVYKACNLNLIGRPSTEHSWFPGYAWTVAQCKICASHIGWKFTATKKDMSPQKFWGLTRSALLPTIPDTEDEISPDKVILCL

With `O=C1CCC(N2Cc3c(CCCCCNC(=O)[C@@H]4NC5(CCCCC5)[C@@]5(C(=O)Nc6cc(Cl)ccc65)[C@H]4c4cccc(Cl)c4F)cccc3C2=O)C(=O)N1` (some centres undefined) the IC50 [1] was 3.5 nM, the IC50 [2] was 8.3 nM and the IC50 [3] was 39.4 nM. The Activity [4] was “inactive”, the Activity [5] was “Active” and the Activity [6] was “inactive”. The Activity [7] was “inactive”, the IC50 [8] was 31.1 nM and the IC50 [9] was 39.4 nM. It also gave an IC50 [10] of 26.4 nM, an IC50 [11] of over 1000 nM and an IC50 [12] of 30 nM. For the same compound, the Activity [13] was “inactive”, the Activity [14] was “inactive” and the Activity [15] was “inactive”. For the same compound, the Activity [16] was “inactive”, the IC50 [17] was 2.6 nM and the Activity [18] was “inactive”. The Activity [19] was “inactive”.
